Reference: ChEMBL document CHEMBL5653631, “A Potent and Selective ULK1 Inhibitor Suppresses Autophagy and Sensitizes Cancer Cells to Nutrient Stress” (iScience, 2018)

Legend:
U2OS = assay: Inhibition of autophagy in human U2OS cells assessed as BafA1-induced LC3B-II accumulation preincubated with compound for 3 hrs followed by BafA1 induction and measured after 1.5 hr under starvation condition by immunoblotting analysis; format: functional, cell-based; conditions: dose <= 5.0 µM, time 4.5 hrs
In short: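 U2OS cells kept 3 hr in full growth medium or HBSS-based starvation medium with or without inhibitor; BafA1-induced LC3B-II accumulation quantified by immunoblotting against β-actin.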

[1] = molecular target: Homeodomain-interacting protein kinase 2 (Homo sapiens) (UniProt Q9H2X6); assay: Inhibition of human recombinant HIPK2 at 40 nM related to control ULK1
Homeodomain-interacting protein kinase 2 (Homo sapiens), sequence (Q9H2X6 whole entry, looked up): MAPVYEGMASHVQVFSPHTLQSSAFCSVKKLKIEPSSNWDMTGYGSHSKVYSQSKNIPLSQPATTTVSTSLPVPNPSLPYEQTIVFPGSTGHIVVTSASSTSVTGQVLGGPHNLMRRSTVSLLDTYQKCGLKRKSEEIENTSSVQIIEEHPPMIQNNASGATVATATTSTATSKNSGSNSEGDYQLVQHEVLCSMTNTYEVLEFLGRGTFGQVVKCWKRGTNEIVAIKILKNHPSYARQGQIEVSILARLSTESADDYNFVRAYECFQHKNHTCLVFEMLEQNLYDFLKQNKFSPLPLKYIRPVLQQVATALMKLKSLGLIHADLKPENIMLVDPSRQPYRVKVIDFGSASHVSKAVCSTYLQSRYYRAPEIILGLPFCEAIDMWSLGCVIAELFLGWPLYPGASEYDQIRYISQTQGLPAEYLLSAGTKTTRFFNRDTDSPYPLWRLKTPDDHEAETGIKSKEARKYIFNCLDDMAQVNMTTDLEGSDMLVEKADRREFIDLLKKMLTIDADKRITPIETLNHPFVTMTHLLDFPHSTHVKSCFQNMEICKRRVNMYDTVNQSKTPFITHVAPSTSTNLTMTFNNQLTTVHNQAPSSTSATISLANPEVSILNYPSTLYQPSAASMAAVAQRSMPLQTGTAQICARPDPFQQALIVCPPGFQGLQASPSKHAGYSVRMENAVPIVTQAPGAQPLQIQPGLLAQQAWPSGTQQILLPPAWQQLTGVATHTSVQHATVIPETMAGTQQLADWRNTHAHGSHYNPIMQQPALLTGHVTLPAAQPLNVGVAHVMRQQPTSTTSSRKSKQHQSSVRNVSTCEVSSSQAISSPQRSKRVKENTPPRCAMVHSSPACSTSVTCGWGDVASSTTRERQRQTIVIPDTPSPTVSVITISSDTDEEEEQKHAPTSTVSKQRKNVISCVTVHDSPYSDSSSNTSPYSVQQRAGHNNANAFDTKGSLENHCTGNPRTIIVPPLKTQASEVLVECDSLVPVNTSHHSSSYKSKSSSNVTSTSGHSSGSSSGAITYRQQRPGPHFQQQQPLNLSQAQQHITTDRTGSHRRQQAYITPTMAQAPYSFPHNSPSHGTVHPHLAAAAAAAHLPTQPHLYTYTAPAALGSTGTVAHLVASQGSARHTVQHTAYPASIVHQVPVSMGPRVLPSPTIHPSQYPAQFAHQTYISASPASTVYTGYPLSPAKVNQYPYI

[2] = molecular target: Serine/threonine-protein kinase Nek7 (Homo sapiens) (UniProt Q8TDX7); assay: Inhibition of human recombinant NEK7 at 40 nM in presence of ATP by radiometric assay relative to control
Serine/threonine-protein kinase Nek7 (Homo sapiens), sequence (Q8TDX7 whole entry, looked up): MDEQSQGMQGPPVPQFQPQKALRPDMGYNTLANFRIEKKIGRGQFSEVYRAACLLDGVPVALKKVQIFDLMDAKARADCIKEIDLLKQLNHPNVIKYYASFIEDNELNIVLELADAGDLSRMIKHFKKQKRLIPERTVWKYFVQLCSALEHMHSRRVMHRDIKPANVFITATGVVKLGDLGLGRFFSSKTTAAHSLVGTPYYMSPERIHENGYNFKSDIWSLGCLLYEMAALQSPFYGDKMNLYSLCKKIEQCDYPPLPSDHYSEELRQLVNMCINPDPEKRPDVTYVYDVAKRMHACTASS

[3] = molecular target: G protein-coupled receptor kinase 5 (Homo sapiens) (UniProt P34947); assay: Inhibition of human recombinant GPRK5 at 40 nM related to control ULK1
G protein-coupled receptor kinase 5 (Homo sapiens), sequence (P34947 whole entry, looked up): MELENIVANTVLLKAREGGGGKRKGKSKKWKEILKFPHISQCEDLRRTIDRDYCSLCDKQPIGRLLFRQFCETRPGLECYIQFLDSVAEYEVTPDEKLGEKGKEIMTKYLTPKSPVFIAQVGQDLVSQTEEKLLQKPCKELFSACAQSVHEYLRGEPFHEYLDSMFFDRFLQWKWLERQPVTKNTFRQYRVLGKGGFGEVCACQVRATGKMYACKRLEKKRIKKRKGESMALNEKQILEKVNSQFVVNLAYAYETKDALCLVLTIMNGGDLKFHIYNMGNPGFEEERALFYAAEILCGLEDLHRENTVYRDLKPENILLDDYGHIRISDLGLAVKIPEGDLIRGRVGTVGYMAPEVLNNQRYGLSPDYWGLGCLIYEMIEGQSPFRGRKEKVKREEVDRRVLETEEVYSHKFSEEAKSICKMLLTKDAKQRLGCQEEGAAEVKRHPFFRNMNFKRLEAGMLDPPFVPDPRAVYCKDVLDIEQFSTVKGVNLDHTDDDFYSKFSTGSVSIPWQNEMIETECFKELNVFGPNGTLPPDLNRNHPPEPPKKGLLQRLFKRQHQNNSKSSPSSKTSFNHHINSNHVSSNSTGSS

[4] = molecular target: T1, Tyrosine-protein kinase ITK/TSK (Homo sapiens) (UniProt Q08881); assay: Inhibition of human recombinant ITK at 40 nM in presence of ATP by radiometric assay relative to control
T1 sequence (whole entry): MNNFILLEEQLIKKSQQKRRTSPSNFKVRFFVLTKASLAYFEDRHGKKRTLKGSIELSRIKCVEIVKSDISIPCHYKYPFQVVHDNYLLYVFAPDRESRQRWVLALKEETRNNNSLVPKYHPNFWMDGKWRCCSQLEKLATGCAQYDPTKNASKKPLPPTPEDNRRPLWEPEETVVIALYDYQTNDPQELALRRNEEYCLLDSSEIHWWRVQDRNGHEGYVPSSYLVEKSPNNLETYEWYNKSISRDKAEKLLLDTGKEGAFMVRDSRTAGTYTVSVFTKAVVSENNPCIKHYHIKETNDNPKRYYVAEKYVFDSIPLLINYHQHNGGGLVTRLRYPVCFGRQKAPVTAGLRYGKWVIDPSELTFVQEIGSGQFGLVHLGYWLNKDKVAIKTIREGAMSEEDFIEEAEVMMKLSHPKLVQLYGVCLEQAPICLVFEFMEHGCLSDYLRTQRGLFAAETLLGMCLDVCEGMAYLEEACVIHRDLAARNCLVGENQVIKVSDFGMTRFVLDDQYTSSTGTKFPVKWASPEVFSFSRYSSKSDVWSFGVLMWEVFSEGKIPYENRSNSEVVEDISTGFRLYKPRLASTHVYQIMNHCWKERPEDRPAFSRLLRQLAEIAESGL

[5] = molecular target: Insulin-like growth factor 1 receptor (Homo sapiens) (UniProt P08069); assay: Inhibition of human recombinant IGF1R at 500 nM related to control ULK1
Insulin-like growth factor 1 receptor (Homo sapiens), sequence (P08069 31-736 limits assumed): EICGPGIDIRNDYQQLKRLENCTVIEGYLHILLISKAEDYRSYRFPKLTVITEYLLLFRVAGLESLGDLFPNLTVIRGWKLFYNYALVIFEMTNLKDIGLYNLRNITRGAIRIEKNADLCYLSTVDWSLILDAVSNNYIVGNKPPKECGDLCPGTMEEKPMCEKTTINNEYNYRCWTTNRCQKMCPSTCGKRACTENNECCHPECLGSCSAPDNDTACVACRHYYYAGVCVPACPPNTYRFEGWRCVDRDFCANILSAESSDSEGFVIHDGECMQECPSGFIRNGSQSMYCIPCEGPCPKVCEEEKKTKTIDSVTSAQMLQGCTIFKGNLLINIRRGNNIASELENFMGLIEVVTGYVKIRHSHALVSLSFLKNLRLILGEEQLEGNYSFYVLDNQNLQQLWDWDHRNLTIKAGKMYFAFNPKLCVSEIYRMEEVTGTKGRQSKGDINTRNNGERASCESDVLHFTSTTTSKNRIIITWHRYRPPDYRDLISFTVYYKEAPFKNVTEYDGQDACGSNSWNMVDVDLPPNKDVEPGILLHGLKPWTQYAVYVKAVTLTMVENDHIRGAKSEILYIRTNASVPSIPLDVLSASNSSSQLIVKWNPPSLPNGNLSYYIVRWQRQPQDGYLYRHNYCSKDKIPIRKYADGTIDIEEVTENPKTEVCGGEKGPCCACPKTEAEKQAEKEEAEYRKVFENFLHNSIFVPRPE
Insulin-like growth factor 1 receptor (Homo sapiens), sequence (P08069 741-1367 limits assumed): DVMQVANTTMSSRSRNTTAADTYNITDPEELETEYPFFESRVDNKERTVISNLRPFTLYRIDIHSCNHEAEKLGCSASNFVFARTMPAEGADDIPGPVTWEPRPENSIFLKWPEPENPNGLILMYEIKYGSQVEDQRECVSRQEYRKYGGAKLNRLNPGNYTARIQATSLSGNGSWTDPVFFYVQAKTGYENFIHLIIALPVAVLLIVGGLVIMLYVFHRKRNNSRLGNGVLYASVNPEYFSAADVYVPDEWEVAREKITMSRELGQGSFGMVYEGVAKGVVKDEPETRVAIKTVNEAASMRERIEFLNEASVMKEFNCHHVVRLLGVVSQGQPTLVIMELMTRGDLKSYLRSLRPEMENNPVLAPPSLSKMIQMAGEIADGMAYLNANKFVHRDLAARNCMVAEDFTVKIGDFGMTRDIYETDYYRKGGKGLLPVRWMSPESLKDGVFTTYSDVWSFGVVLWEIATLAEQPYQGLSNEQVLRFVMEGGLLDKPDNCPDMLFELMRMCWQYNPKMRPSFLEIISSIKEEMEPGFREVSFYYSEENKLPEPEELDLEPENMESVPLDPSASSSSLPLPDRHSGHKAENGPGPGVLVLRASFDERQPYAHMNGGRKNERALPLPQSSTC

[6] = molecular target: Serine/threonine-protein kinase/endoribonuclease IRE1 (Homo sapiens) (UniProt O75460); assay: Inhibition of human recombinant IRE1 at 500 nM in presence of ATP by radiometric assay relative to control
Serine/threonine-protein kinase/endoribonuclease IRE1 (Homo sapiens), sequence (O75460 19-977 limits assumed): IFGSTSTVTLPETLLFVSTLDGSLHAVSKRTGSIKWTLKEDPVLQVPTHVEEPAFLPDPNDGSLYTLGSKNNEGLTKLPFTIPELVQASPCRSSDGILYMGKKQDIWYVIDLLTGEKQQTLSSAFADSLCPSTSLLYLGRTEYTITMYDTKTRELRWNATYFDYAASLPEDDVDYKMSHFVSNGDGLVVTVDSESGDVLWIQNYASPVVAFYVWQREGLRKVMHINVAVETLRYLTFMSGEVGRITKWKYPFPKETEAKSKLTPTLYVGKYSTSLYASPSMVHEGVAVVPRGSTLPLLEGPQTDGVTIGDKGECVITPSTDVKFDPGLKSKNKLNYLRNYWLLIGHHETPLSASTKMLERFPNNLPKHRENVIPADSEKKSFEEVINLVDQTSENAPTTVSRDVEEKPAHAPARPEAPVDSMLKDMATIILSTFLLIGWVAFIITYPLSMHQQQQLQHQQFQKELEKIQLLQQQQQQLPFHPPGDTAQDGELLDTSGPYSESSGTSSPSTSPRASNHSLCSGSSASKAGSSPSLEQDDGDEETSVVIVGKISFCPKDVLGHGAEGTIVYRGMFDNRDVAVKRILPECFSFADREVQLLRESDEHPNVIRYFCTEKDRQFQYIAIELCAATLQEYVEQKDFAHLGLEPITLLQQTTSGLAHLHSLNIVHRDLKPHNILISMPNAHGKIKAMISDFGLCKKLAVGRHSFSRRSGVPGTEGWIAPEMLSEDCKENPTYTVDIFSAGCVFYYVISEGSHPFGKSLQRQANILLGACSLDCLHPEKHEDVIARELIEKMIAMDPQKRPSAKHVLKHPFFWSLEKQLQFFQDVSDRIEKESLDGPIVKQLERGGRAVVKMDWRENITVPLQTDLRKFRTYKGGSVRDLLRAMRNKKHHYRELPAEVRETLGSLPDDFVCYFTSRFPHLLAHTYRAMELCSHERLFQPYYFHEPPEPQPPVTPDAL

[7] = molecular target: Rho-associated protein kinase 2 (Homo sapiens) (UniProt O75116); assay: Inhibition of human recombinant ROCK2 at 15 nM related to control ULK1
[8] = molecular target: T2, Interleukin-1 receptor-associated kinase 4 (Homo sapiens) (UniProt Q9NWZ3); assay: Inhibition of human recombinant IRAK4 at 15 nM in presence of ATP by radiometric assay relative to control
T2 sequence (whole entry): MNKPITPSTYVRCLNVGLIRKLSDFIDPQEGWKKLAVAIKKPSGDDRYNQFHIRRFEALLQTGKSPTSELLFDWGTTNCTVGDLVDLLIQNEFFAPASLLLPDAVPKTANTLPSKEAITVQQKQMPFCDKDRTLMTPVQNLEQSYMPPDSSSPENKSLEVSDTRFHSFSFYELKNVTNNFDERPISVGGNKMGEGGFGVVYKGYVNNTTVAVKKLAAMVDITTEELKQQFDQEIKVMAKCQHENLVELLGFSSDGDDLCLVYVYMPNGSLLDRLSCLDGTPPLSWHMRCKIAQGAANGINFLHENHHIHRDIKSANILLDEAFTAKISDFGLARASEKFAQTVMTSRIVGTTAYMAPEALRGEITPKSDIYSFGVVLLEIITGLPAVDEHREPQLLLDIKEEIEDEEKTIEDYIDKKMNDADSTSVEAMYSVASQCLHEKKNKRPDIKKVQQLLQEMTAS

[9] = molecular target: Tyrosine-protein kinase Tec (Homo sapiens) (UniProt P42680); assay: Inhibition of human recombinant TEC at 15 nM in presence of ATP by radiometric assay relative to control
Tyrosine-protein kinase Tec (Homo sapiens), sequence (P42680 whole entry, looked up): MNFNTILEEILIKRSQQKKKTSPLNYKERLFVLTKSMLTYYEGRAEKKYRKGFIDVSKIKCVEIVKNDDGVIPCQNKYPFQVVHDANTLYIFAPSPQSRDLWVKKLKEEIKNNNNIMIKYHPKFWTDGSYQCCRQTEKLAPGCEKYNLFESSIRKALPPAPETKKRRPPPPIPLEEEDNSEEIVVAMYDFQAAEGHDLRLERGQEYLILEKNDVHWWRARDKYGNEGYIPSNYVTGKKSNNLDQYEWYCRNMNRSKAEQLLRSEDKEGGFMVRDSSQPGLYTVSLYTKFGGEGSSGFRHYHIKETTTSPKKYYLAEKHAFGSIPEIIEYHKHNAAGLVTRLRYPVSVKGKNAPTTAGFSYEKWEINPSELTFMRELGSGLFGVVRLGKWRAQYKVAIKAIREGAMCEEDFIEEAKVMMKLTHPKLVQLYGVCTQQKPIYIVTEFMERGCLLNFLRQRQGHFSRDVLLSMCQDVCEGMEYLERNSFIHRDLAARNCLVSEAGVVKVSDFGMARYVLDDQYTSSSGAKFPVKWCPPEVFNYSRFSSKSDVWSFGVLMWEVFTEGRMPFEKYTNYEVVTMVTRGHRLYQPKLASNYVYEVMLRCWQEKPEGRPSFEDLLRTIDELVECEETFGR

Homo sapiens = species on record: Homo sapiens; assay: Inhibition of human recombinant CK1d at 15 nM in presence of ATP by radiometric assay relative to control

With `O=C(N[C@@H](C1CC1)C(F)(F)F)c1cc(-c2cnn3cc(-c4ccc(F)cc4)cnc23)cs1` the inhibition (U2OS) was “Dose-Dependent Effect”, the fold change (FC) [1] was 0 and the inhibition [2] was 0%. The fold change (FC) [3] was 0.01 and the inhibition [4] was 0%.
Compound `CNC(=O)c1ccccc1Oc1nc(Nc2cc(OC)c(OC)c(OC)c2)ncc1Br` has a fold change (FC) [5] of 0.04 and an inhibition [6] of 0%.
Compound `CC(C)[C@H](NC(=O)c1cc(-c2cnn3cc(-c4ccc(OCCN5CCCCC5)cc4)cnc23)cs1)C(F)(F)F` has a fold change (FC) [7] of 0, an inhibition [8] of 0% and an inhibition [9] of 0%. For the same compound, the inhibition (Homo sapiens) was 3%.
